CHRM5 agonist = agonists of human muscarinic M5 receptor (CHRM5); CHO-K1 hM5 cells, Fluo-8 calcium fluorescence; 0% DMSO wells, 100% maximal acetylcholine response; activation, % at 3 µM; 360,000 compounds, 0.19% hits;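 active = activation above the run's mean over test compounds plus 3 SD, cut at about 23% in these data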;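 note: signal is peak over basal fluorescence ratio across the kinetic read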
Target sequence (P08912 whole entry, looked up): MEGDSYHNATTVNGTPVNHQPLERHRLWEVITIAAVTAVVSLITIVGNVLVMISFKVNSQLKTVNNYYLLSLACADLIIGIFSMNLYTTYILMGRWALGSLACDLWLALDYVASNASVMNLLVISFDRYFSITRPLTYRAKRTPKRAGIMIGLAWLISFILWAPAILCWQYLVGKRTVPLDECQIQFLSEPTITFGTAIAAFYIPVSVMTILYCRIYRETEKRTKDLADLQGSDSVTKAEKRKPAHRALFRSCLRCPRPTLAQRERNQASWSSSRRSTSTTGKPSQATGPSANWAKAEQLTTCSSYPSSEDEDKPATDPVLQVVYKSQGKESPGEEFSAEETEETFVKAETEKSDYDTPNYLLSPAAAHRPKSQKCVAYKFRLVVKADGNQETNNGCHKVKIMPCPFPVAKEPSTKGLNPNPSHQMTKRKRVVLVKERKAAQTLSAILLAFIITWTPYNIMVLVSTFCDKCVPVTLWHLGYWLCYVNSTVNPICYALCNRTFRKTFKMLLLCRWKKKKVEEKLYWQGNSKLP
M4 PAM = positive allosteric modulators of human muscarinic M4 receptor. CHO-K1 hM4/Gqi5, Fluo-8 calcium fluorescence, ACh EC20; 0% = ACh EC20, 100% = maximal ACh. activation, % at 3 µM. 360,000 compounds, 0.4% hits;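 active = activation above its plate's cutoff, the mean activation of sample wells plus 3 SD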
CHRM4 agonist = CHRM4 agonism in calcium assay. 360,000 compounds, 0.14% hits. AID 624127. P08173. activation, % at 3 µM. CHO-K1 hM4/Gqi5, Fluo-8 calcium fluorescence; vehicle 0%, full acetylcholine response 100%;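 active = activation above the run mean over all test wells plus 3 SD, cut at about 32% in these data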;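 note: peak over basal fluorescence ratio per well then scaled between controls; 0% = DMSO wells and 100% = acetylcholine at EC100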
M5 antag = blocks acetylcholine activation of human M5 receptor | P08912 | CHO-hM5 cells, Fluo-8 calcium fluorescence, ACh EC80 | inhibition, % at 3 µM | 360,000 compounds, 0.59% hits;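 active = inhibition above a per-plate cutoff, the mean of that plate's test compounds plus 3 SD, cut at about 27% in these data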;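 note: 0% = acetylcholine EC80 with DMSO and 100% = DMSO without agonist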
CHRM4 antagonist = antagonists of human muscarinic M4 receptor (CHRM4); inhibition, % at 3 µM; CHO-hM4 cells, ACh EC80, Fluo-8 calcium fluorescence; 360,000 compounds, 0.73% hits; P08173;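 active = inhibition above its plate's cutoff, the mean inhibition of sample wells plus 3 SD, cut at about 27% in these data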;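 note: 0% = acetylcholine EC80 with DMSO and 100% = DMSO without agonist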
M5 PAM = positive allosteric modulators of human muscarinic M5 receptor; P08912; CHO-K1 hM5, Fluo-8 calcium, ACh EC20 PAM; 0% = ACh EC20, 100% = ACh EC100; activation, % at 3 µM; 360,000 compounds, 0.3% hits; AID 624038;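 active = activation above the run cutoff, the mean activation of all test compounds plus 3 SD, cut at about 18% in these data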
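system = human M5 receptor in CHO-K1 cells | reagent = EC20 acetylcholine as agonist stimulus | compound dosing = single-point, 3 µM nominal | incubation = Fluo-8 loading 80 min at 37 °C plus 30 min room temperature | detection = Fluo-8 calcium dye fluorescence, kinetic read | benchmarks = low control EC20 acetylcholine (0%), high control EC100 acetylcholine (100%)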
The depositor's hits bear a star. A selection: hits, their analogues and other compounds. The true share with any hit is near 1.9%.

SMILES	CHRM5 agonist	M4 PAM	CHRM4 agonist	M5 antag	CHRM4 antagonist	M5 PAM
Cc1ccc(-c2nc3ccccc3n2C(C(=O)NC(C)(C)C)C2CC2)cc1 (stereo not drawn)	0.2	1.9	3.2	1.1	-3.4	-0.4
Cc1ccc2[nH]c(-c3ccccc3)c(CN3CCCC3)c(=O)c2c1	-3.5	13.2	-0.4	-13.7	-10.8	20.3*
CNc1ccc(Br)cc(C(=O)/C=C/c2ccc(Cl)cc2Cl)c1=O	6.3	4.0	7.6	18.4	44.0*	12.1
CS(=O)(=O)N(CC(=O)NC1CC2CCC1C2)c1cccc(C(F)(F)F)c1 (stereo not drawn)	-3.0	-3.1	1.4	1.3	0.1	-0.4
CCOc1ccc(NC(=O)Nc2cccc(C(=O)O)c2)cc1	-4.1	4.5	6.1	5.2	8.4	-0.8
Nc1nnc(SCC(=O)NC2CCCCCC2)s1	2.2	23.7*	-0.3	-10.3	-11.7	2.2
CC(=O)OCc1cc(-c2nn(C)c(=O)c3ccccc23)ccc1C	0.0	-2.6	0.1	8.7	2.8	0.4
CC(=O)c1cccc(NC(=O)NCCc2ccc(Cl)cc2)c1	1.3	16.1*	8.9	12.3	-0.1	-2.2
CCCN1CCC(=O)N(CCSc2ccc(C)cc2)CC1	-4.0	4.1	1.2	-3.0	4.8	8.8
C[C@@H]1CCCCO[C@H](CN(C)S(=O)(=O)c2cn(C)cn2)[C@H](C)CN([C@@H](C)CO)C(=O)c2cc(NC(=O)c3ccccc3)ccc2O1	0.7	3.1	0.4	9.0	0.0	1.0
CC(=NO)c1ccc2c(c1)Cc1cc([N+](=O)[O-])ccc1-2	-0.7	9.2	4.8	5.0	-15.2	-4.7
N#C/C(=C\c1ccc(Sc2ccc(Cl)cc2)o1)c1nc2ccccc2[nH]1	3.3	-8.1	11.7	29.5*	12.2	-16.3
CCOC(=O)c1sc(=NC(=O)c2ccc(S(=O)(=O)N(C)c3ccccc3)cc2)n(C)c1C	-0.7	27.3*	1.7	-5.8	-1.1	4.7
CC(C)N(CC#CCC(O)(c1ccccc1)c1ccccc1)CCO	-10.6	-12.3	1.6	-15.6	-4.7	2.1
O=C(C1CCCC1)N1CCCC(Nc2ccc(F)cc2)C1 (stereo not drawn)	-2.1	-3.5	0.5	1.4	7.2	-2.3
O=C(Nc1cccc(-c2cccc(F)c2)c1)C1CCN(C2CCC2)CC1	-6.1	0.8	9.9	-15.7	-3.3	-1.6
CCN(CC)CCNC(=O)c1ccc(NC(=O)c2cccc(S(=O)(=O)N3CCCCCC3)c2)cc1	-10.8	-15.2	0.6	79.5*	79.2*	-42.7
FC(F)Sc1ccc(NC(=S)NC2CCCC2)cc1	2.9	-12.0	13.1	5.5	10.8	-17.7
COc1ccccc1NC(=O)c1oc2ccc(C)cc2c1C	-4.8	8.9	-1.2	6.5	-10.6	-3.4
Cn1ncc(Br)c1NC(=O)Nc1ccc(OC(F)(F)F)cc1	4.1	-20.0	14.4	26.9*	-5.7	-21.1
COC(=O)NNC(=O)C12CC3CC(CC(C3)C1)C2	-0.6	10.6	1.6	-6.9	-2.8	2.4
COc1ccc(CC(=O)NC(C)c2nnc(SCCC(=O)Nc3ccccc3)n2C)cc1 (stereo not drawn)	4.2	12.0	1.1	-9.7	11.0	18.1*
O=C(Nc1ccc2c(c1)oc1ccc(S(=O)(=O)N3CCCC3)cc12)C1CC1	2.4	10.9	7.3	3.9	0.7	-13.1
O=C(NCc1ccccn1)c1cc(S(=O)(=O)N2CCCCC2)ccc1Cl	1.6	-4.1	2.2	2.1	11.4	1.8
CCc1ccc(NC(=O)CN(C(=O)N2CCN(CC)CC2)S(=O)(=O)c2ccc(C)cc2)cc1	-1.2	4.2	0.3	0.0	-1.5	-1.2
SMILES	CHRM5 agonist	M4 PAM	CHRM4 agonist	M5 antag	CHRM4 antagonist	M5 PAM
C[N+]1(CC2COC3(CCCCC3)O2)CCCC1 (stereo not drawn)	-7.5	-10.2	-0.4	7.6	4.4	-5.0
CCCCOC(=O)C1=C(C)NC(=O)NC1c1ccc(OC)cc1 (stereo not drawn)	-1.8	1.1	0.6	-8.6	-6.5	18.1*
Cn1c(N)c(C(=O)COC(=O)Cc2ccsc2)c(=O)n(C)c1=O	0.1	22.4*	2.8	-4.3	3.1	6.6
OCC1(Cc2ccccc2)CCCN(Cc2ccc(-c3ccco3)cc2)C1 (stereo not drawn)	-8.0	-25.6	12.0	13.5	12.4	-9.0
CCOC(=O)c1sc(NC(=O)Nc2ccccc2)cc1C	4.6	-7.2	18.1	45.7*	15.4	-19.5
O=C(NC1CCCC1)C(c1ccccc1)n1c(-c2cccs2)nc2ccccc21 (stereo not drawn)	-3.7	10.2	0.3	7.2	6.2	0.0
O=C(NCc1ccccc1)NC1(C(=O)N2CCOCC2)CCCCC1	-3.3	-1.4	0.4	-8.3	24.4	42.0*
CCNc1ccc(Br)cc(C(=O)/C=C/c2c(Cl)cccc2Cl)c1=O	0.9	-1.9	3.2	9.8	38.2*	4.0
CC1CCN(CCCCOc2cccc(C(C)C)c2)CC1	-7.8	-18.8	4.5	21.2	33.7*	-21.4
CC(c1nc2ccccc2[nH]1)n1c(=O)c(-c2cccnc2)nc2ccccc21 (stereo not drawn)	2.8	4.7	-2.1	-17.6	-15.0	18.4*
O=C(CCCCC(=O)NCc1cccs1)NCc1cccs1	-1.9	-5.9	-0.1	1.9	9.3	3.5
COc1ccc(C(=O)c2sc(Nc3ccccc3)c(C(=O)Nc3ccc(OC)c(OC)c3)c2N)cc1	-1.2	1.0	2.4	16.8	-11.1	-5.9
CCOc1ccc(C(C)NC(=O)c2cccnc2OCC)cc1OCC (stereo not drawn)	-1.4	-2.4	1.8	-3.7	0.6	-2.0
C[C@@H]1CN([C@@H](C)CO)C(=O)CCCn2nncc2CO[C@H]1CN(C)Cc1ccc(Oc2ccccc2)cc1	-3.1	-12.2	-0.1	3.8	31.3*	-0.5
O=C(COC(=O)c1ccc(OC(F)F)cc1)NC(=O)NC1CCCC1	-5.3	0.0	-1.2	2.9	3.0	1.5
Cc1ccc(CNc2nc(NCc3ccccc3)nc3ccsc23)c(C)c1	9.4	-13.1	22.2	28.1*	28.2*	-17.7
COc1cccc(CN(C)C(=O)c2cc(-c3ccc(F)cc3)nc3ccccc23)c1	2.4	-9.1	14.4	1.6	16.4	-7.3
O=C(/C=C\c1cn(-c2ccccc2)nc1-c1ccc2c(c1)OCCO2)N1CCOCC1	6.5	-3.6	5.1	3.2	1.1	-2.2
O=C(c1ccc(F)cc1)C1CCN(Cc2ccc(F)cc2)CC1	-9.9	-6.7	0.7	8.4	-1.6	-1.9
O=C(Cn1c(=O)n(-c2cccc(Cl)c2)c(=O)n1CC(=O)N1CCCCC1)N1CCCCC1	-2.2	17.6	0.6	2.1	2.2	-2.3
CCN1CCC(CN2CCNC2=S)CC1	-1.5	-0.2	-0.2	-6.2	-0.8	3.5
Cc1ccc(-n2nnnc2SCC(=O)N2CCc3ccccc3C2)c(C)c1	-1.1	0.8	4.1	4.5	3.3	-2.2
CC(C)C[C@H]1CNC(=S)N1CC1CCN(CCCC2CCCCC2)CC1	-3.1	-15.0	1.3	15.2	55.1*	-18.9
O=C(Nc1ccc(OC(F)(F)F)cc1)c1cccc(-n2cnnn2)c1	-1.9	5.2	11.0	2.3	-2.8	-4.6
